# Laboratory results taken from ChEMBL document CHEMBL1132632, “Conformational and quantitative structure-activity relationship study of cytotoxic 2-arylidenebenzocycloalkanones” (J Med Chem, 1999).
# Assays:
# P388 [1] = test: Inhibitory activity was tested against P388 cells; format: functional, cell-based; conditions: Mus musculus
# L1210 [2] = test: Average potency against L1210 cells; format: functional, Mus musculus
# CCRF-CEM [3] = test: Inhibitory activity was tested against CEM cells; format: functional, cell-based; conditions: Homo sapiens
# P388 [4] = test: Average potency against P388 cells; format: functional, Mus musculus
# MOLT-4 [5] = test: Inhibitory activity was tested against Molt4/C8 cells; format: functional, cell-based; conditions: Homo sapiens
# MOLT-4 [6] = test: Average potency against Molt4/C8cells; format: functional, Homo sapiens
# L1210 [7] = test: Inhibitory activity was tested against L1210 cells; format: functional, cell-based; conditions: Mus musculus
# CCRF-CEM [8] = test: Average potency against CEM cells; format: functional, Homo sapiens
# Tumor Cell line = test: Tested against human tumor cell lines, mean graph mid point values(MG MID) are determined.; format: functional
# In short: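 Panel of about 55 human tumor cell lines from nine cancer types: leukemia, melanoma, non-small-cell lung, colon, CNS, ovarian, renal, prostate and breast. Compounds were tested from 10⁻⁴ to 10⁻⁸ M, and the 50% growth-inhibitory concentration was found for each line.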
IC50 (P388 [1]),IC50 (CCRF-CEM [3]),IC50 (MOLT-4 [5]),IC50 (L1210 [7]),SMILES,AP (L1210 [2]),AP (P388 [4]),AP (MOLT-4 [6]),AP (CCRF-CEM [8]),MG MID (Tumor Cell line)
38.6 µM,67.1 µM,> 500 µM,59.1 µM,Cc1ccc(/C=C2\Cc3ccccc3C2=O)cc1,127 µM,42.9 µM,267 µM,155 µM,
17.7 µM,460 µM,> 500 µM,161 µM,Cc1ccc(/C=C2\CCc3ccccc3C2=O)cc1,135 µM,20.9 µM,158 µM,115 µM,
21 µM,32.4 µM,173 µM,43.3 µM,O=C1/C(=C/c2cccc(Br)c2)Cc2ccccc21,127 µM,42.9 µM,267 µM,155 µM,46.7 µM
26.3 µM,31.8 µM,50.9 µM,41.2 µM,O=C1/C(=C/c2cccc(Cl)c2)Cc2ccccc21,127 µM,42.9 µM,267 µM,155 µM,
20.4 µM,> 500 µM,> 500 µM,202 µM,O=C1/C(=C/c2ccc(Br)cc2)CCc2ccccc21,135 µM,20.9 µM,158 µM,115 µM,
> 50 µM,> 500 µM,> 500 µM,> 500 µM,O=C1/C(=C/c2ccc([N+](=O)[O-])cc2)Cc2ccccc21,127 µM,42.9 µM,267 µM,155 µM,
> 50 µM,41.3 µM,42.3 µM,112 µM,O=C1/C(=C/c2ccccc2)Cc2ccccc21,127 µM,42.9 µM,267 µM,155 µM,
24.9 µM,41.3 µM,80.3 µM,50.4 µM,Cc1cccc(/C=C2\Cc3ccccc3C2=O)c1,127 µM,42.9 µM,267 µM,155 µM,
> 50 µM,32.6 µM,226 µM,45.8 µM,COc1ccc(/C=C2\Cc3ccccc3C2=O)cc1,127 µM,42.9 µM,267 µM,155 µM,
> 50 µM,299 µM,> 500 µM,64.8 µM,O=C1/C(=C/c2ccc(Br)cc2)Cc2ccccc21,127 µM,42.9 µM,267 µM,155 µM,
> 50 µM,> 500 µM,> 500 µM,217 µM,COc1cccc(/C=C2\Cc3ccccc3C2=O)c1,127 µM,42.9 µM,267 µM,155 µM,
> 50 µM,284 µM,> 500 µM,54.1 µM,O=C1/C(=C/c2ccc(Cl)cc2)Cc2ccccc21,127 µM,42.9 µM,267 µM,155 µM,
22.1 µM,8.84 µM,9.41 µM,44 µM,COc1ccc(/C=C2\CCc3ccccc3C2=O)cc1,135 µM,20.9 µM,158 µM,115 µM,
> 50 µM,42.2 µM,60 µM,89 µM,O=C1/C(=C/c2ccc(F)cc2)Cc2ccccc21,127 µM,42.9 µM,267 µM,155 µM,
20.9 µM,48.2 µM,> 500 µM,69.1 µM,O=C1/C(=C/c2ccc(Cl)cc2)CCc2ccccc21,135 µM,20.9 µM,158 µM,115 µM,
15.9 µM,33.4 µM,41.2 µM,49.3 µM,O=C1/C(=C/c2ccc(F)cc2)CCc2ccccc21,135 µM,20.9 µM,158 µM,115 µM,
> 50 µM,41 µM,135 µM,61.7 µM,CN(C)c1ccc(/C=C2\Cc3ccccc3C2=O)cc1,127 µM,42.9 µM,267 µM,155 µM,
40 µM,39.2 µM,46.1 µM,181 µM,O=C1/C(=C/c2cccc(F)c2)Cc2ccccc21,127 µM,42.9 µM,267 µM,155 µM,

# Continued, molecule first:
SMILES,IC50 (P388 [1]),IC50 (CCRF-CEM [3]),IC50 (MOLT-4 [5]),IC50 (L1210 [7]),AP (L1210 [2]),AP (P388 [4]),AP (MOLT-4 [6]),AP (CCRF-CEM [8]),MG MID (Tumor Cell line)
O=C1CCCCC/C1=C\c1cccc(Cl)c1,25.7 µM,40.5 µM,88.6 µM,144 µM,227 µM,34.5 µM,186 µM,136 µM,41.7 µM
CN(C)c1ccc(/C=C2\CCCCCC2=O)cc1,18.8 µM,45.1 µM,57.4 µM,79.1 µM,227 µM,34.5 µM,186 µM,136 µM,85.1 µM
CN(C)c1ccc(/C=C2\CCCc3ccccc3C2=O)cc1,,,,,85.2 µM,11.2 µM,66 µM,47 µM,1.41 µM
Cc1cccc(/C=C2\CCc3ccccc3C2=O)c1,16.3 µM,9.41 µM,35.8 µM,73.2 µM,135 µM,20.9 µM,158 µM,115 µM,
O=C1/C(=C/c2cccc(Cl)c2)CCCc2ccccc21,8.2 µM,9.44 µM,23.8 µM,52.3 µM,85.2 µM,11.2 µM,66 µM,47 µM,16.6 µM
Cc1ccc(/C=C2\CCCCCC2=O)cc1,> 50 µM,> 500 µM,> 500 µM,> 500 µM,227 µM,34.5 µM,186 µM,136 µM,83.2 µM
O=C1/C(=C/c2cccc(Cl)c2)CCc2ccccc21,16.8 µM,9.19 µM,41.8 µM,118 µM,135 µM,20.9 µM,158 µM,115 µM,
O=C1/C(=C/c2cccc(F)c2)CCc2ccccc21,31.1 µM,8.01 µM,11.9 µM,61.2 µM,135 µM,20.9 µM,158 µM,115 µM,
COc1cccc(/C=C2\CCCCCC2=O)c1,> 50 µM,128 µM,170 µM,283 µM,227 µM,34.5 µM,186 µM,136 µM,85.1 µM
COc1cccc(/C=C2\CCc3ccccc3C2=O)c1,17.6 µM,8.78 µM,12.1 µM,60.7 µM,135 µM,20.9 µM,158 µM,115 µM,
O=C1/C(=C/c2ccc(F)cc2)CCCc2ccccc21,11.1 µM,20 µM,53.6 µM,60.3 µM,85.2 µM,11.2 µM,66 µM,47 µM,
O=C1CCCCC/C1=C\c1cccc(Br)c1,24.1 µM,137 µM,176 µM,246 µM,227 µM,34.5 µM,186 µM,136 µM,
O=C1CCCCC/C1=C\c1ccc(Br)cc1,16.8 µM,42.8 µM,49.4 µM,68.4 µM,227 µM,34.5 µM,186 µM,136 µM,
O=C1/C(=C/c2cccc([N+](=O)[O-])c2)CCc2ccccc21,12 µM,5.3 µM,8.01 µM,254 µM,135 µM,20.9 µM,158 µM,115 µM,
O=C1/C(=C/c2ccc(Br)cc2)CCCc2ccccc21,18.6 µM,17.1 µM,54.7 µM,50.9 µM,85.2 µM,11.2 µM,66 µM,47 µM,
O=C1/C(=C/c2cccc(Br)c2)CCCc2ccccc21,10.5 µM,8.9 µM,17.1 µM,51 µM,85.2 µM,11.2 µM,66 µM,47 µM,
CN(C)c1ccc(/C=C2\CCc3ccccc3C2=O)cc1,5.3 µM,1.65 µM,2.11 µM,17.5 µM,135 µM,20.9 µM,158 µM,115 µM,
O=C1/C(=C/c2ccccc2)CCc2ccccc21,30.2 µM,7.42 µM,32.4 µM,121 µM,135 µM,20.9 µM,158 µM,115 µM,
O=C1/C(=C/c2ccc([N+](=O)[O-])cc2)CCc2ccccc21,> 50 µM,> 500 µM,> 500 µM,> 500 µM,135 µM,20.9 µM,158 µM,115 µM,
